Screening data: PubChem, several laboratories
Only a selection was taken, and hits are over-represented in it overall.
Dynein transport: inhibitors of GR-EGFP nuclear translocation, primary screen, dynein cargo transport inhibitor project, imaging, high-content, 3617.4 mouse cells; AID 1381, 2008; z-score, hits read low; test concentration mostly 20 µM; stimulated with dexamethasone, 1 µM; stronger effect = lower value; actives 0.47% (n = 220,000);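 active = plate z-score of nuclear minus cytoplasmic receptor signal below a set negative limit, without overly bright fluorescence or cell loss, cut at about -3.5 in these data, passing the limit was not always enough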;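 also: z-score of nuclear minus cytoplasmic ring GR-EGFP intensity difference per well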
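Buffer or medium: Induction medium lacking tetracycline, stripped serum | Also added: Dexamethasone agonist, 1.0 µM final, for 30 min | Timing: 48 h induction, 1 h compound, 30 min dex at 37 °C | Detection: Formaldehyde fixation, Hoechst nuclear stain, 10x automated fluorescence imaging | Measure: Nuclear versus cytoplasmic GR-EGFP signal, averaged per well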
CHOP inh: inhibitors of CHOP promoter induction, primary screen, cell-based, unfolded protein response, luciferase reporter | CHO-K1 CHOP-promoter luciferase, tunicamycin-induced, 15-18 h | inhibition, % at 10 µM | actives 3.8% (n = 220,000);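 active = compounds that reduced the stress-induced luciferase reporter signal by more than about 70% of percent inhibition, limit read from the data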;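 also: 0% = tunicamycin plus vehicle and 100% = wells without tunicamycin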
B2AR ag: beta2AR agonists driving receptor internalization, primary screen, cell-based, FAP fluorogen, flow cytometry; Beta-2 adrenergic receptor (Homo sapiens), P07550; Am2.2-beta2AR cells; response, % (no concentration beside the values); actives 0.43% (n = 340,000); AID 504454, 2011;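 active = response above a set limit, near 3 SD of response in nonfluorescent compounds, cut at about 42% in these data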
XBP1 UPR activ: activators of adaptive XBP1 UPR arm, primary screen, cell-based, CHO-XBP1 luciferase reporter, luminescence, uHTS | AID 463104, 2010 | IRE1-XBP1 UPR activation; percent of tunicamycin response, DMSO as zero | actives 0.33% (n = 330,000) | activation, % at 20 µM;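 active = versus positive control, 20 µM dose yields 30% or more activation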;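 also: 100% = tunicamycin at 10 µg/mL and 0% = DMSO only wells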
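Assay system: CHO-XBP1 luciferase reporter cells; Schedule: 6 h treatment, 37 °C; Detection: glow luminescence from Steady-Glo reagent; Benchmarks: high control tunicamycin 10 µg/mL final, low control DMSO vehicle only.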
CHOP UPR activ: activators of apoptotic CHOP UPR arm, primary screen, cell-based, CHO-CHOP luciferase reporter, luminescence, uHTS. UPR activation; percent of tunicamycin response over DMSO baseline. activation, % at 10 µM. actives 0.34% (n = 330,000);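 active = at 10 µM dose, activation of 40% or more, normalized to positive control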;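 also: 100% = tunicamycin at 10 µg/mL and 0% = DMSO alone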
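Material: CHO-CHOP cells, stable luciferase reporter of PERK-eIF2a-CHOP signalling; quantity: 500 reporter cells seeded per well; buffer or medium: F12 medium containing 10% fetal bovine serum; compound: one dose, 10 µM in 0.5% DMSO; incubation: 6 h compound treatment, 37 °C; measured by: Steady-Glo luciferase luminescence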
pCIP destab: p/CIP-EGFP fusion destabilizers, primary screen, fluorescence, F442A cells | 16 h | decrease of EGFP signal, % at 10 µM | actives 0.01% (n = 290,000) | AID 1984, 2009;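 active = EGFP signal decrease of at least 30% at 10 µM or well 3 SD below plate mean, unless failing retest; inactive = the rest, including hits failing retest or dose response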
* = called active by the depositor.

What do the screens show for `O=C(Nc1cccc(C(F)(F)F)c1)N1CCC(c2nc(-c3ccc(F)cc3)no2)CC1`?
Dynein transport: 1.1; CHOP inh: 91*; B2AR ag: 7; XBP1 UPR activ: -1; CHOP UPR activ: 4; pCIP destab: 2

How did CCCOc1ccc(CSc2nc3ccccc3[nH]2)cc1 do in these assays?
Dynein transport: -0.51; CHOP inh: 76*; B2AR ag: -11; XBP1 UPR activ: 1; CHOP UPR activ: 4; pCIP destab: 1

How did CCn1c(Sc2ccc([N+](=O)[O-])cn2)nnc1-c1ccco1 do in these assays?
Dynein transport: -0.066; CHOP inh: 19; B2AR ag: -4; XBP1 UPR activ: 0; CHOP UPR activ: -3; pCIP destab: -15

Results for CC(=O)c1ccc(NC(=O)Nc2ccc(Cl)cc2)cc1 ?
Dynein transport: -0.37; CHOP inh: 78*; B2AR ag: 17; XBP1 UPR activ: 4; CHOP UPR activ: 4; pCIP destab: -16

Results for Cc1ccccc1NC(=O)c1ccc2c(c1)C(=O)N(CCC(C)C)C2=O ?
Dynein transport: 1.9; CHOP inh: 79*; B2AR ag: 1; XBP1 UPR activ: -2; CHOP UPR activ: 1; pCIP destab: -6

Results for Cc1ccc(C(=O)NNC(=O)CCCN2C(=O)/C(=C/c3ccccc3Cl)SC2=S)cc1 ?
Dynein transport: -0.058; CHOP inh: 31; B2AR ag: 6; XBP1 UPR activ: -4; CHOP UPR activ: 0; pCIP destab: -2

How did COc1ccc(/C=C/C(=O)NC(=S)NNC(=O)c2cc(OC)c(OC)c(OC)c2)cc1 do in these assays?
Dynein transport: -0.42; CHOP inh: 89*; B2AR ag: 14; XBP1 UPR activ: 5; CHOP UPR activ: -1; pCIP destab: -11

Results for COc1ccc(-c2cc(C(F)(F)F)nc(NCc3ccco3)n2)cc1OC ?
Dynein transport: -0.069; CHOP inh: 75*; B2AR ag: -11; XBP1 UPR activ: 4; CHOP UPR activ: 1; pCIP destab: -7

How did CC(C)CCn1c(=O)c2ccccc2c2ccccc2c1=O do in these assays?
Dynein transport: 0.22; CHOP inh: 78*; B2AR ag: 1; XBP1 UPR activ: -2; CHOP UPR activ: -1; pCIP destab: 5

What do the screens show for `COC(=O)[C@]1(C)N[C@H](CN(C)S(=O)(=O)c2ccc(C(F)(F)F)cc2)[C@@H]2C(=O)N(C)C(=O)[C@@H]21`?
B2AR ag: -7; XBP1 UPR activ: -1; CHOP UPR activ: 0

What do the screens show for `Cc1cc(C)cc(OCC(=O)Nc2ccccc2N2CCCCC2)c1`?
Dynein transport: 0.29; CHOP inh: 86*; B2AR ag: 3; XBP1 UPR activ: -3; CHOP UPR activ: 0; pCIP destab: -1

How did CCOC(=O)N1CCN(c2nc(-c3ccco3)cc(C(F)(F)F)n2)CC1 do in these assays?
Dynein transport: -1.1; CHOP inh: 86*; B2AR ag: 3; XBP1 UPR activ: -4; CHOP UPR activ: -3; pCIP destab: -7

How did Cc1cccc(-c2ncc(S(=O)(=O)C(C)(C)C)c(N)n2)c1 do in these assays?
Dynein transport: -0.46; CHOP inh: -36; B2AR ag: 4; XBP1 UPR activ: 5; CHOP UPR activ: 3; pCIP destab: -27

Results for O=C(Cc1csc(-c2ccccc2)n1)NCC(=O)Nc1ccc(F)c(F)c1F ?
B2AR ag: -8; XBP1 UPR activ: -4; CHOP UPR activ: -1

What do the screens show for `COc1ccc(CN(C)C(=O)COC(=O)c2cnc(Cl)c(Cl)c2)cc1`?
B2AR ag: 5; XBP1 UPR activ: -1; CHOP UPR activ: -1

How did CCOc1cc(/C=C2\SC(=N)N(c3nonc3N)C2=O)ccc1OCC(N)=O do in these assays?
Dynein transport: -0.52; CHOP inh: 0; B2AR ag: 8; XBP1 UPR activ: -5; CHOP UPR activ: 21; pCIP destab: 3

Results for CCc1noc(C)c1C(=O)Nc1nc(-c2ccc(Cl)cc2Cl)cs1 ?
Dynein transport: 0.13; CHOP inh: 73*; B2AR ag: 1; XBP1 UPR activ: -1; CHOP UPR activ: -2; pCIP destab: -8

How did Cc1cccc(/N=C/c2sc3ccccc3c2O)n1 do in these assays?
Dynein transport: -0.53; CHOP inh: 14; B2AR ag: 10; XBP1 UPR activ: 2; CHOP UPR activ: 1; pCIP destab: -12

What do the screens show for `O=C(Nc1ccccc1)Nc1ccc(Br)cc1F`?
Dynein transport: 0.36; CHOP inh: 57; B2AR ag: 5; XBP1 UPR activ: 4; CHOP UPR activ: 5; pCIP destab: -7

How did CCCCCNC(=O)c1cccc(S(=O)(=O)N2CC3(C)CC2CC(C)(C)C3)c1 (stereo unspecified) do in these assays?
B2AR ag: 10; XBP1 UPR activ: 6; CHOP UPR activ: 0

How did O=C(O)c1cc(=O)c2ccc(Cl)cc2[nH]1 do in these assays?
CHOP inh: 15

Results for S=C(NCC1CCCCC1)Nc1ccc(Oc2ccccc2)cc1 ?
Dynein transport: -0.52; CHOP inh: 73*; B2AR ag: -12; XBP1 UPR activ: 1; CHOP UPR activ: 3; pCIP destab: 4

What do the screens show for `CCOC(=O)C1=C(c2ccccc2)NC(SCC(=O)Nc2ccccc2C)=C(C#N)C1c1ccco1` (stereo unspecified)?
Dynein transport: -0.3; CHOP inh: 43; B2AR ag: -1; XBP1 UPR activ: -1; CHOP UPR activ: 1; pCIP destab: -2

How did CN1CCC2(CC1)N=C(c1ccc(F)cc1)C(=S)N2C(=O)c1ccc(C(C)(C)C)cc1 do in these assays?
Dynein transport: -0.62; CHOP inh: 81*; B2AR ag: 28; XBP1 UPR activ: 1; CHOP UPR activ: 4; pCIP destab: -1

How did CC(C)CCN1C(=O)c2ccc(C(=O)Nc3ccccn3)cc2C1=O do in these assays?
B2AR ag: 7; XBP1 UPR activ: -3; CHOP UPR activ: 2; pCIP destab: -20

Results for O=C(COc1ccccc1F)N1N=C(c2cccs2)CC1c1ccco1 (stereo unspecified) ?
B2AR ag: 6; XBP1 UPR activ: -1; CHOP UPR activ: 1
